Key:
[1] = Antagonist activity at PGD2 subtype 1 in human platelet rich plasma assessed as inhibition of PGD2-induced accumulation of cAMP; assay type: functional
Procedure, shortened: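 Blood from normal human volunteers; PRP prepared by centrifugation at 150g for 15 min. IBMX added (2 mM final) to block cAMP degradation. PRP samples preincubated 10 min at 37 °C with increasing compound concentrations in DMSO before PGD2 challenge. Reaction stopped with ethanol to lyse cells and extract cAMP. IC50 reported.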

[2] = Binding affinity to human recombinant PGD2 receptor subtype 1 by radioligand competition binding assay
Procedure, shortened: (§1)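 Radioligand competition binding on recombinant human receptors, DP1 or thromboxane TP receptor; Ki values reported.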

Thromboxane A2 receptor = molecular target: T1, Thromboxane A2 receptor (Homo sapiens, UniProt P21731); experiment: Binding affinity to human recombinant TP receptor by radioligand competition binding assay; procedure, shortened: as §1
T1 sequence (P21731 whole entry): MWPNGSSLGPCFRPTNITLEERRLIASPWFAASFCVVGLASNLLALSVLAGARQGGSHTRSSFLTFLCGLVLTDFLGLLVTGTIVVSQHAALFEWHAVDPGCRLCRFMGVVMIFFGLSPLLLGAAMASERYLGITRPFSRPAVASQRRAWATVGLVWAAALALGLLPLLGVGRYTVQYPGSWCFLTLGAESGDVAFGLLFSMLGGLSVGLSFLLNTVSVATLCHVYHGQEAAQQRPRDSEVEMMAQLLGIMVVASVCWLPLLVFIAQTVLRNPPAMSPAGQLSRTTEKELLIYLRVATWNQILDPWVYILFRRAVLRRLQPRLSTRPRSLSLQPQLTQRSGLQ

[3] = Bioavailability in rat; assay type: ADME, organism-based; conditions: in vivo
[4] = Half life in rat; assay type: ADME, organism-based; conditions: in vivo
[5] = molecular target: T2, Prostaglandin E2 receptor EP1 subtype (Homo sapiens, UniProt P34995); experiment: Binding affinity to EP1 receptor
T2 sequence (P34995 whole entry): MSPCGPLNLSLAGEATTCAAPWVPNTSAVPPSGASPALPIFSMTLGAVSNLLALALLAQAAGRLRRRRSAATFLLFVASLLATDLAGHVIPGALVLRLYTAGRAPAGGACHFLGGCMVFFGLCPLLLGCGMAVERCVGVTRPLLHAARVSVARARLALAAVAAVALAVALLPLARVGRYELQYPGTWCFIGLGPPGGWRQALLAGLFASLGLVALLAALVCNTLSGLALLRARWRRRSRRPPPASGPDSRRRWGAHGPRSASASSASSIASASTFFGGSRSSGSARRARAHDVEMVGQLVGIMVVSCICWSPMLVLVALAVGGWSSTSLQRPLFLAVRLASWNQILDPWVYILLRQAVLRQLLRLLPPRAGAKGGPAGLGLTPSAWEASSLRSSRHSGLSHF

[6] = molecular target: Prostaglandin E2 receptor EP2 subtype (Homo sapiens, UniProt P43116); experiment: Binding affinity to EP2 receptor
[7] = molecular target: T3, Prostaglandin E2 receptor EP3 subtype (Homo sapiens, UniProt P43115); experiment: Binding affinity to EP3 receptor
T3 sequence (P43115 whole entry): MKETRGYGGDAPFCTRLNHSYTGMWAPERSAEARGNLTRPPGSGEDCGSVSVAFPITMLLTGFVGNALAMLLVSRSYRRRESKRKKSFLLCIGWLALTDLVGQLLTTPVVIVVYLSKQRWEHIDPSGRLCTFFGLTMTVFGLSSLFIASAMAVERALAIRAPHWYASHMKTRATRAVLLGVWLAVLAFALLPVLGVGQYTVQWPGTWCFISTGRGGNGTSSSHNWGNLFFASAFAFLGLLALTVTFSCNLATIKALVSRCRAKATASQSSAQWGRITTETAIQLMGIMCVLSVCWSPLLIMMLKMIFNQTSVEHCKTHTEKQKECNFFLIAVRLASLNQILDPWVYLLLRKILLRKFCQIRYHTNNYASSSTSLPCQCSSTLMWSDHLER

[8] = molecular target: Prostaglandin E2 receptor EP4 subtype (Homo sapiens, UniProt P35408); experiment: Binding affinity to EP4 receptor
[9] = molecular target: Prostaglandin F2-alpha receptor (Homo sapiens, UniProt P43088); experiment: Binding affinity to FP receptor
Prostacyclin receptor = Prostacyclin receptor (Homo sapiens, UniProt P43119); experiment: Binding affinity to IP receptor
[10] = molecular target: T4, Prostaglandin D2 receptor 2 (Homo sapiens, UniProt Q9Y5Y4); experiment: Binding affinity to CRTH2 receptor
T4 sequence (Q9Y5Y4 whole entry): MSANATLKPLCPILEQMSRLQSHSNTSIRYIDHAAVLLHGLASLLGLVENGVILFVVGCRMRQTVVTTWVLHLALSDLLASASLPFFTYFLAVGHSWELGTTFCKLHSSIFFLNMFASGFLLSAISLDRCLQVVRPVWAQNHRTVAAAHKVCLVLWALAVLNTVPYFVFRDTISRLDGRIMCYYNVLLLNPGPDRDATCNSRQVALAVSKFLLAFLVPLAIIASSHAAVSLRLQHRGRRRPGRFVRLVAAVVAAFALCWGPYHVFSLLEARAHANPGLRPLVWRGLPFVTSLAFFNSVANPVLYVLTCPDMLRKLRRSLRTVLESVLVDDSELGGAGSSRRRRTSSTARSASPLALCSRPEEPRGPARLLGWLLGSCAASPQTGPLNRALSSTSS

Prostacyclin receptor, sequence (P43119 whole entry): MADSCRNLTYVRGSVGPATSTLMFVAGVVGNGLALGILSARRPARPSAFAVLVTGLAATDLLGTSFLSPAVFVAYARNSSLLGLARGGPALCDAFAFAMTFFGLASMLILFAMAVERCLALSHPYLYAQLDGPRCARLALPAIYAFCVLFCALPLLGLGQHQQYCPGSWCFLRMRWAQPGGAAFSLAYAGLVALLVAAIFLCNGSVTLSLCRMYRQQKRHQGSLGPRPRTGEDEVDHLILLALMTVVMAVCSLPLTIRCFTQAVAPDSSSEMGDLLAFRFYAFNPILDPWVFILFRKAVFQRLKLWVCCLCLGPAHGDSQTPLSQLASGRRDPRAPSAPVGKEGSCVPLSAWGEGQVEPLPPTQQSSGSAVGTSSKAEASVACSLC
Prostaglandin E2 receptor EP4 subtype, sequence (P35408 whole entry): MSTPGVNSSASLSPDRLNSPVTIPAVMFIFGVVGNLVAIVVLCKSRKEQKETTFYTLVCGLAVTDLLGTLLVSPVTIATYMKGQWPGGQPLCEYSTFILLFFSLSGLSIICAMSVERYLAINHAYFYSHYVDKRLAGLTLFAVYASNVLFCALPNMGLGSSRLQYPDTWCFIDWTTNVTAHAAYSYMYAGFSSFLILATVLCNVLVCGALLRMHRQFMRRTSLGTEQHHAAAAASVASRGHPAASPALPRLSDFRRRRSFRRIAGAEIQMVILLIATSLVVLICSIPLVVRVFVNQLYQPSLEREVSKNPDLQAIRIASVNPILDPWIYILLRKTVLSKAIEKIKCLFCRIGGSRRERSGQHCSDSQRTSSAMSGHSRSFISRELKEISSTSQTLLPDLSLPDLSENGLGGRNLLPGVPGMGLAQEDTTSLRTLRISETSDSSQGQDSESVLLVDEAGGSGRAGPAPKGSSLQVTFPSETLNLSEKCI
Prostaglandin F2-alpha receptor, sequence (P43088 whole entry): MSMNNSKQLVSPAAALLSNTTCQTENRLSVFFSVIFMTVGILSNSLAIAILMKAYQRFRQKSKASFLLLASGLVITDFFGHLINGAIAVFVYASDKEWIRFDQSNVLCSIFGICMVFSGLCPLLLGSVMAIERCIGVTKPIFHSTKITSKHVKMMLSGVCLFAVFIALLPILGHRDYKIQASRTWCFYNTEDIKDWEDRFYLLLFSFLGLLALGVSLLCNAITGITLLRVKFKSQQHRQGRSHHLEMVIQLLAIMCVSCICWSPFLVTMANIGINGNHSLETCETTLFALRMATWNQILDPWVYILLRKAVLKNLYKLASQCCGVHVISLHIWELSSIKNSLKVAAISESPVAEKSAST
Prostaglandin E2 receptor EP2 subtype, sequence (P43116 whole entry): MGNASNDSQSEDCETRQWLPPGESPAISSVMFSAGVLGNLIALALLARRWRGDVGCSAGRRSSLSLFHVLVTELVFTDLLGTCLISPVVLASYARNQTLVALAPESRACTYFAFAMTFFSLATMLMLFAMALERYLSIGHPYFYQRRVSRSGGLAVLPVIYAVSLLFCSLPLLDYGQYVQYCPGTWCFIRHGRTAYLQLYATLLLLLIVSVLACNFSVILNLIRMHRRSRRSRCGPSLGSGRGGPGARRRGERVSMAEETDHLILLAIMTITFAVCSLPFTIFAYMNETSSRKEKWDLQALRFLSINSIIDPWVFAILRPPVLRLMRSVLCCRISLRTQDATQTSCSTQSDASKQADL

SMILES | IC50 [1] | Ki [2] | Ki (Thromboxane A2 receptor) | also measured
CS(=O)(=O)c1cc(F)cc2c1c(Sc1ccc(Cl)cc1F)c1n2CCC1CC(=O)O (stereo not given) | 32.1 nM | 3.5 nM | 198 nM | 
CCC(CC)c1cc(F)cc2c1c(Sc1ccc(Cl)cc1)c1n2CCC1CC(=O)O (stereo not given) | 21.6 nM | 8.1 nM | 363 nM | 
O=C(O)CC1CCn2c1c(Sc1ccc(Cl)cc1)c1c(Br)cc(F)cc12 (stereo not given) |  | 7.7 nM | 17 nM | 
CC(C)C(O)c1cc(F)cc2c1c(Sc1ccc(Cl)cc1)c1n2CCC1CC(=O)O (stereo not given) | 509 nM | 7.9 nM | 484 nM | 
CC(O)c1cc(F)cc2c1c(Sc1ccc(Cl)cc1)c1n2CCC1CC(=O)O (stereo not given) | 56 nM | 2.5 nM | 273 nM | 
CS(=O)(=O)c1cc(F)cc2c1c(-c1cccc(-c3ccccc3)c1)c1n2CCC1CC(=O)O (stereo not given) | 31.6 nM | 1.7 nM | 310 nM | 
CCS(=O)(=O)c1cc(F)cc2c1c(Sc1ccc(Cl)cc1)c1n2CCC1CC(=O)O (stereo not given) | 34 nM | 2.3 nM | 250 nM | 
CS(=O)(=O)c1cc(F)cc2c1c(C(=O)c1ccc(Cl)cc1)c1n2CCC1CC(=O)O (stereo not given) |  | 6.9 nM | 6970 nM | 
CC(=O)c1cc(F)cc2c1c(Sc1ccc(Cl)cc1)c1n2CCC1CC(=O)O (stereo not given) | 101 nM | 3.6 nM | 674 nM | 
CS(=O)(=O)c1cc(F)cc2c1c(Cc1ccc(Cl)cc1)c1n2CCC1CC(=O)O (stereo not given) | 4.7 nM | 0.5 nM | 11.7 nM | 
CSC(C)c1cc(F)cc2c1c(Sc1ccc(Cl)cc1)c1n2CCC1CC(=O)O (stereo not given) | 4.1 nM | 1.6 nM | 27.5 nM | 
CS(=O)(=O)c1cc(F)cc2c1c(Sc1ccc(Cl)cc1)c1n2CCC1CC(=O)O (stereo not given) | 10.4 nM | 1.3 nM | 226 nM | 
O=C(O)CC1CCn2c1c(Sc1ccc(Cl)cc1)c1ccc(F)cc12 (stereo not given) |  | 132 nM | 17 nM | 
CC(c1ccc(Cl)cc1)c1c2n(c3cc(F)cc(S(C)(=O)=O)c13)CCC2CC(=O)O (stereo not given) |  | 14.7 nM | 3190 nM | 
CS(=O)(=O)c1cc(F)cc2c1c(Sc1ccc(C(F)(F)F)cc1)c1n2CCC1CC(=O)O (stereo not given) | 29.2 nM | 1.8 nM | 286 nM | 
CS(=O)(=O)c1cc(F)cc2c1c(CCc1ccc(Cl)cc1)c1n2CCC1CC(=O)O (stereo not given) |  | 18.9 nM | 219 nM | 
CS(=O)(=O)c1cc(F)cc2c1c(Sc1ccc3ccccc3c1)c1n2CCC1CC(=O)O (stereo not given) | 40 nM | 1.2 nM | 583 nM | 
CS(=O)(=O)c1cc(F)cc2c1c(C(=O)c1ccc(Cl)cc1)c1n2CCCC1CC(=O)O (stereo not given) | 4.6 nM | 3 nM | 513 nM | bioavailability [3]: 100%; half-life [4]: 4.4 h
CCC(OC)c1cc(F)cc2c1c(Sc1ccc(Cl)cc1)c1n2CCC1CC(=O)O (stereo not given) | 6.7 nM | 1.1 nM | 200 nM | 
CC(C)c1cc(F)cc2c1c(Sc1ccc(Cl)cc1)c1n2CCC1CC(=O)O (stereo not given) | 8.6 nM | 2.4 nM | 46 nM | 
CS(=O)(=O)c1cc(F)cc2c1c(C(=O)c1ccc(Cl)cc1)c1n2CCCCC1CC(=O)O (stereo not given) | 5.2 nM | 1.4 nM | 675 nM | 
CS(=O)(=O)c1cc(F)cc2c1c(C(=O)c1ccc(Cl)cc1)c1n2CCC[C@H]1CC(=O)O |  | 36 nM | 7150 nM | Ki [5]: 2170 nM; Ki [6]: > 29200 nM; Ki [7]: > 21400 nM; Ki [8]: > 16100 nM; Ki [9]: > 24800 nM; Ki (Prostacyclin receptor): > 22500 nM
O=C(O)CC1CCn2c1c(Sc1ccc(Cl)cc1)c1c(C3CC3)cc(F)cc12 (stereo not given) |  | 5.7 nM | 136 nM | 
CS(=O)(=O)c1cc(F)cc2c1c(C(=O)c1ccc(Cl)cc1)c1n2CCC[C@@H]1CC(=O)O | 4.6 nM | 1 nM | 168 nM | Ki [10]: 19200 nM; Ki [5]: 142 nM; Ki [6]: 3400 nM; Ki [7]: 5060 nM; Ki [8]: > 16500 nM; Ki [9]: 21100 nM; Ki (Prostacyclin receptor): > 21200 nM

Source: ChEMBL document CHEMBL1144743, “Identification of prostaglandin D2 receptor antagonists based on a tetrahydropyridoindole scaffold” (Bioorg Med Chem Lett, 2008)
